Measured values from different studies.
Compare with care: the assays were run in different laboratories.
BRAF: Serine/threonine-protein kinase B-raf (BRAF, Homo sapiens, UniProt P15056)

Cn1cc(-c2cccc(N3CCc4c(sc5c4CC(C)(C)C5)C3=O)c2CO)cc(Nc2ccncn2)c1=O — inhibition (BRAF; enzyme activity; inhibitor; 1 µM): 21%
CNS(=O)(=O)Nc1nccc(Cc2c(C)c3ccc(Oc4ncccn4)cc3oc2=O)c1F — inhibition (BRAF; cell-free assay; competition with immobilised ligand; 10 µM): 89%
Cc1nn(C)cc1-c1nc2c(N3CCN(Cc4ccc(Cl)cc4)CC3)c(Cl)cnc2[nH]1 — remaining binding (Serine/threonine-protein kinase B-raf (BRAF, Homo sapiens, UniProt P15056, V600E); binding; competition with immobilised ligand; 1 µM): 100%
Cn1cncc1[C@@](O)(COc1ccc(C#N)cc1-c1ccc(OC(F)(F)F)cc1)c1ccc(C#N)cc1 — remaining binding (BRAF; cell-free assay; competition with immobilised ligand; 1 µM): 100%
Nc1ncc(-c2nc(N3CCOCC3)nc(N3CCOCC3)n2)c(C(F)F)n1 — remaining binding (BRAF; binding; competition with immobilised ligand; 10 µM): 36%
COc1ncccc1-c1cnn2ccc(N3CCN(C(=O)OC(C)C)CC3)nc12 — remaining binding (BRAF; binding; competition with immobilised ligand; 1 µM): 100%
N#CC1(c2ccccn2)CCN(Cc2cc(C(=O)O)c(=O)n3ccccc23)CC1 — remaining binding (BRAF; cell-free assay; competition with immobilised ligand; 1 µM): 93%
C#Cc1n[nH]c2c(-c3cn(C(C)c4ccccn4)c(=O)[nH]c3=O)cc(F)cc12 (centres unmarked) — inhibition (BRAF; enzyme activity; inhibitor; 1 µM): -2.7%
O=c1[nH]c2ccccc2n1C1CCN(Cc2ccc(-c3[nH]c4cc5ncnc5cc4nc3-c3ccccc3)cc2)CC1 — remaining signal (BRAF; cell-free assay; 0.5 µM): 101%
Cn1cc(-c2cc(F)cc(N3CCn4c(cc5c4CCCC5)C3=O)c2CO)cc(Nc2ccc(N3CCN(C4COC4)CC3)cn2)c1=O — inhibition (BRAF; enzyme activity; inhibitor; 0.1 µM): 7%
C#Cc1n[nH]c2c(-c3cn([C@@H](C)c4ccccc4)c(=O)[nH]c3=O)cc(F)cc12 — inhibition (BRAF; enzyme activity; inhibitor; 0.1 µM): -2.9%
